The subject of assay [1] is HEL. In words: Inhibition of cell proliferation expressed as CC50. It is filed as functional, Homo sapiens.
Assay [2] deals with Human betaherpesvirus 5. In words: Anti CMV (Cytomegalovirus- virus) activity against AD-169 strain in HEL cells. It is filed as functional, organism-based. The conditions noted are these: Human betaherpesvirus 5, HEL. The gist of the method:
(§1)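 Run in human embryonic lung (HEL) cells. The value is the 50% virus-inhibitory concentration, given in µg/mL.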

The test system of assay [3] is Human alphaherpesvirus 3. Kind of assay: Anti-VZV activity against YS TK+ in HEL cells. It is filed as functional, organism-based. The conditions noted are these: Human alphaherpesvirus 3, HEL.
Assay [4] has as its system Human alphaherpesvirus 3. Kind of assay: Anti-VZV activity against YS/R TK- in HEL cells. It is filed as functional, organism-based. The conditions noted are these: Human alphaherpesvirus 3, ys-r.
The test system of assay [5] is Human alphaherpesvirus 3. Kind of assay: Anti-VZV activity against 07/1 TK- in HEL cells. As to conditions: Human alphaherpesvirus 3, HEL. It is filed as functional, organism-based.
In assay [6] the test system is Human alphaherpesvirus 3. In words: Anti-VZV activity against OKA strain TK+ in HEL cells. It is filed as functional, organism-based. The conditions noted are these: Human alphaherpesvirus 3, oka.
Assay [7] concerns Cytomegalovirus. In words: Anti CMV (Cytomegalovirus- virus) activity against Davis strain in HEL cells. It is filed as functional, organism-based. As to conditions: Human betaherpesvirus 5, HEL. The gist of the method: as §1
A short description of assay [8]: Ratio of Cytotoxicity concentration to that of virus-inhibitory concentration. It is filed as functional. The procedure, abridged: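 Selectivity index is the 50% cytotoxic concentration in HEL cells divided by the 50% inhibitory concentration against CMV strain AD-169 in HEL cells.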
Assay [9] is described as follows: Ratio of 50% cytotoxic concentration to 50% virus-inhibitory concentration [the latter based on the 50% inhibitory concentration for CMV (AD-169 strain). It is filed as functional.
Assay [10] deals with HEL. Kind of assay: The compound was tested for Anti-VZV activity against 07/1 strain TK- in HEL cells. The conditions noted are these: Homo sapiens. It is filed as functional, cell-based. The gist of the method:
as §1

Assay [11] has as its system HEL. Kind of assay: The compound was tested for Anti-VZV activity against YS/R strain TK- in HEL cells. It is filed as functional, cell-based. As to conditions: Homo sapiens. The gist of the method: as §1
In assay [12] the test system is HEL. Kind of assay: The compound was tested for inhibition of cell proliferation in Human Embryonic Lung (HEL) Cells. It is filed as functional.
Assay [13] has as its system HEL. In words: The compound was tested for Anti-VZV activity against YS strain TK+ in HEL cells. The conditions noted are these: Homo sapiens. It is filed as functional, cell-based. The gist of the method:
as §1

In brackets after ≈: the same amount, converted by molar mass. Bounds are passed on as bounds.

`Cc1ccn2c(CSCc3ccccc3)c(-c3ccccc3)nc2c1` displayed a CC in assay [1] above 50 µg/mL. In addition, the concentration for half-maximal inhibition (IC50) (usually the point on the concentration scale where inhibition reaches its midpoint) is above 20 µg/mL in assay [2]; above 20 µg/mL in assay [3]; above 50 µg/mL in [4]; above 50 µg/mL in assay [5]; above 20 µg/mL in [6]; above 20 µg/mL in [7].

In assay [1], `Cc1ccn2c(CSCc3ccccc3Cl)cnc2c1` returned a CC of 18 µg/mL. In addition, the IC50 in assay [2] is 0.5 µg/mL (≈ 1.65 µM); in [3] it was above 5 µg/mL; in assay [4], above 5 µg/mL; in assay [5], above 5 µg/mL; in [6], 1.8 µg/mL (≈ 5.94 µM); in assay [7] it was 0.7 µg/mL (≈ 2.31 µM). The Selectivity index in assay [8] stood at 36.

Regarding `O=c1[nH]c(=O)n([C@H]2C[C@H](O)[C@@H](CO)O2)cc1/C=C/Br` [BRIVUDINE], in [1], the CC was above 50 µg/mL. Further, the IC50 in assay [3] is 0.002 µg/mL (≈ 0.006 µM); in [4], above 20 µg/mL; in assay [5], above 50 µg/mL; in assay [6] it was 0.0009 µg/mL (≈ 0.0027 µM).

Turning to `Cc1nc2ccccn2c1CSCc1ccccc1`, the CC in [1] was determined as 33 µg/mL. Moreover, the IC50 was 0.12 µg/mL (≈ 0.447 µM) in assay [2]; 0.23 µg/mL (≈ 0.857 µM) in assay [3]; 0.28 µg/mL (≈ 1.04 µM) in assay [4]; 0.5 µg/mL (≈ 1.86 µM) in assay [5]; 0.37 µg/mL (≈ 1.38 µM) in [6]; 0.13 µg/mL (≈ 0.484 µM) in assay [7]. For the same compound, in assay [8], the Selectivity index came to 275.

In [1], `Cc1cccn2c(CSCc3ccccc3)c(-c3ccccc3)nc12` showed a CC of 13 µg/mL. Besides, the 50% inhibitory concentration (IC50) in assay [2] is 1.2 µg/mL (≈ 3.48 µM); in assay [3], above 2 µg/mL; in [4] it was 2 µg/mL (≈ 5.81 µM); in assay [5], above 2 µg/mL; in [6] it was above 2 µg/mL; in [7], above 2 µg/mL. In [8], the Selectivity index turned out to be 11.

Turning to `Nc1nc2c(ncn2COCCO)c(=O)[nH]1` [ACYCLOVIR], the CC in assay [1] was above 100 µg/mL.

In the case of `Cc1ccn2c(CSCC(F)(F)F)cnc2c1`, the Selectivity index in [9] was above 1.2. For the same compound, the IC50 in assay [2] was 40 µg/mL (≈ 154 µM); in assay [10] it was above 50 µg/mL; in [11], above 50 µg/mL; in assay [6] it was above 50 µg/mL; in assay [7], 42 µg/mL (≈ 161 µM); in [13], above 50 µg/mL. The CC50 – broadly, the concentration at which the toxic effect on the cells reaches its halfway point – in assay [12] was above 50 µg/mL.

In the case of `Cc1cccn2c(CSCc3ccccc3)cnc12`, the CC in assay [1] came to 8 µg/mL. Moreover, the IC50 in [2] is 0.2 µg/mL (≈ 0.745 µM); in [3] it was 0.3 µg/mL (≈ 1.12 µM); in assay [4] it was above 1 µg/mL; in assay [5] it was 0.4 µg/mL (≈ 1.49 µM); in assay [6] it was 0.9 µg/mL (≈ 3.35 µM); in assay [7], 0.2 µg/mL (≈ 0.745 µM). Further, the Selectivity index in assay [8] was determined as 40.

On to `Cc1ccn2c(CSCc3ccccc3)c(C)nc2c1`, for which the CC in assay [1] is above 50 µg/mL. For the same compound, the IC50 in [2] was 3.4 µg/mL (≈ 12 µM); in assay [3] it was above 5 µg/mL; in assay [4] it was 10 µg/mL (≈ 35.4 µM); in assay [5], 14.1 µg/mL (≈ 49.9 µM); in assay [6], 10.5 µg/mL (≈ 37.2 µM); in [7], 3.5 µg/mL (≈ 12.4 µM). Also, the Selectivity index in assay [8] is recorded as above 15.

In turn, `Cc1cc(Br)cn2c(CSCc3ccccc3)cnc12` yielded a CC in assay [1] above 50 µg/mL. The IC50 is 0.12 µg/mL (≈ 0.346 µM) in assay [2]; 7 µg/mL (≈ 20.2 µM) in assay [3]; 0.86 µg/mL (≈ 2.48 µM) in [4]; 1.4 µg/mL (≈ 4.03 µM) in [5]; 5.5 µg/mL (≈ 15.8 µM) in [6]; 0.12 µg/mL (≈ 0.346 µM) in [7]. Also, the Selectivity index in [8] is above 417.

As for `Cc1cc(Br)c2ncc(CSCc3ccccc3)n2c1`, in assay [1], the CC is above 50 µg/mL. The half-inhibitory concentration (IC50) was 1.1 µg/mL (≈ 3.17 µM) in [2]; above 50 µg/mL in [3]; 4 µg/mL (≈ 11.5 µM) in assay [4]; 9 µg/mL (≈ 25.9 µM) in assay [5]; 31 µg/mL (≈ 89.3 µM) in [6]; 1.1 µg/mL (≈ 3.17 µM) in assay [7]. Further, the Selectivity index in assay [8] was above 45.

`Cc1ccc(C)n2c(CSCc3ccccc3)cnc12` returned a CC in assay [1] of 3 µg/mL. For the same compound, the IC50 in assay [2] is 1.2 µg/mL (≈ 4.25 µM); in [3] it was above 2 µg/mL; in [4] it was above 2 µg/mL; in assay [5], above 2 µg/mL; in [6] it was above 2 µg/mL; in assay [7], above 2 µg/mL. The Selectivity index in assay [8] is given as 2.5.

`Cc1c(Br)cc(Br)c2ncc(CSCc3ccccc3)n12` gave a CC in [1] above 50 µg/mL. The half-inhibitory concentration (IC50) in assay [2] was above 50 µg/mL; in [3] it was above 50 µg/mL; in assay [4], above 20 µg/mL; in assay [5] it was above 50 µg/mL; in assay [6], above 50 µg/mL; in assay [7] it was above 50 µg/mL.

On to `Cc1ccn2c(CSCCc3ccccc3)cnc2c1`, for which the CC in assay [1] is above 50 µg/mL. Moreover, the half-maximal inhibitory concentration (IC50) in assay [2] worked out at 0.33 µg/mL (≈ 1.17 µM); in assay [3], 0.5 µg/mL (≈ 1.77 µM); in assay [4], 0.66 µg/mL (≈ 2.34 µM); in [5] it was 0.95 µg/mL (≈ 3.36 µM); in [6], 0.2 µg/mL (≈ 0.708 µM); in assay [7], 0.35 µg/mL (≈ 1.24 µM). Moreover, in assay [8], the Selectivity index is on record as above 151.

As for `Cc1ccc2ncc(CSCc3ccccc3)n2c1`, the CC in [1] was determined as 23 µg/mL. The IC50 is 0.3 µg/mL (≈ 1.12 µM) in assay [2]; 6.4 µg/mL (≈ 23.8 µM) in assay [3]; 1.2 µg/mL (≈ 4.47 µM) in [4]; 2.58 µg/mL (≈ 9.61 µM) in [5]; 0.74 µg/mL (≈ 2.76 µM) in assay [6]; 0.5 µg/mL (≈ 1.86 µM) in [7]. For the same compound, the Selectivity index in assay [8] is given as 77.

For `Cc1ccn2c(CSCc3ccccc3)cnc2c1`, the CC in [1] was determined as 45 µg/mL. Moreover, the half-inhibitory concentration (IC50) was determined as 3.5 µg/mL (≈ 13 µM) in assay [2]; 17 µg/mL (≈ 63.3 µM) in assay [3]; 10 µg/mL (≈ 37.3 µM) in assay [4]; 15 µg/mL (≈ 55.9 µM) in assay [6]; 3.5 µg/mL (≈ 13 µM) in assay [7]. Further, the Selectivity index in [8] was 13.

With `Cc1ccn2c(CSCc3ccc(Cl)cc3)cnc2c1`, the CC in assay [1] was found to be 19 µg/mL. In addition, the 50% inhibitory concentration (IC50) in assay [2] is 1.2 µg/mL (≈ 3.96 µM); in assay [3], above 5 µg/mL; in [4] it was above 5 µg/mL; in assay [5] it was above 5 µg/mL; in assay [6], 2 µg/mL (≈ 6.6 µM); in [7], 1.6 µg/mL (≈ 5.28 µM). In assay [8], the Selectivity index was found to be 16.

In assay [1], `FC(F)(F)c1cc(Cl)c2ncc(CSCc3ccccc3)n2c1` gave a CC of 40 µg/mL. The IC50 is above 5 µg/mL in assay [2]; 8.8 µg/mL (≈ 24.7 µM) in [3]; 9.8 µg/mL (≈ 27.5 µM) in [4]; above 5 µg/mL in [5]; 6.6 µg/mL (≈ 18.5 µM) in assay [6]; above 5 µg/mL in assay [7]. The Selectivity index in assay [8] is recorded as below 8.

`Nc1nc2c(ncn2COC(CO)CO)c(=O)[nH]1` [GANCICLOVIR]: the CC in assay [1] is above 100 µg/mL. The IC50 in assay [2] and in [7] was 0.5 µg/mL (≈ 1.96 µM) throughout.

The record behind these values is ChEMBL document CHEMBL1131427, “Synthesis of imidazo[1,2-a]pyridines as antiviral agents” (J Med Chem, 1998).
